Experimental data: ChEMBL document CHEMBL4052597, “Symmetrically Substituted Xanthone Amphiphiles Combat Gram-Positive Bacterial Resistance with Enhanced Membrane Selectivity” (J Med Chem, 2017)
≈ marks a conversion by molar mass, not a printed value. Calls of active or inactive are those of the source. The rule behind the calls is not given here. Peptide text beside a SMILES is read from it.

Key:
Staphylococcus aureus [1] = experiment: Antibacterial activity against Staphylococcus aureus ATCC 29213 infected in C57BL6 mouse cornea assessed as decrease in number of viable bacteria at 0.5% administered topically at 2 hrs interval for 4 times starting on day 1 post infection measured post last dose relative to control; format: functional
Lipid bilayer [2] = experiment: Induction of membrane damage in DOPC/cholesterol large unilamellar vesicles assessed as calcein leakage at compound to lipid ratio of 1:16 after 1 hr by fluorescence assay relative to control
Method in brief: (§1)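 100 nm calcein-loaded LUVs made by film hydration; lipid content set by total phosphorus assay. DOPC/cholesterol (3:1, w/w) mimics mammalian and DOPE/DOPG (3:1, w/w) bacterial membranes. Compound in DMF added at lipid-to-compound ratio 16 (6.25 µM compound), final DMF limited to 0.5%. Fluorescence monitored at ex 490/em 520 nm for 1 hour; replicated.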

Staphylococcus aureus [3] = experiment: Disruption of membrane in Staphylococcus aureus isolate DM4001R assessed as increase in ATP leakage at 4 times MIC after 1 hr by ATP bioluminescent assay relative to control; format: functional
Method in brief: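 S. aureus DM4001 grown to exponential phase, washed three times in 20 mM PBS (pH 7), resuspended to OD600 0.2. Compound added, suspensions held 1 hour at 37 °C, then centrifuged. Supernatant mixed with luciferase/luciferin enzyme mix; extracellular ATP quantified by luminescence. Replicated.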

Staphylococcus aureus [4] = experiment: Antibacterial activity against methicillin-resistant Staphylococcus aureus DM 21455 after 24 hrs by two fold dilution assay; format: functional; conditions: DM 21455, 24 h
Method in brief: (§2)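 CLSI broth macrodilution in cation-adjusted Mueller-Hinton broth. Compounds were dissolved in DMF and diluted in PBS to a 1000 µg/mL stock, then serially 2-fold diluted in CA-MHB. The inoculum came from colonies on 18-20 h TSA plates (direct colony suspension), adjusted to ~5×10^5 CFU/mL. Incubation was 24 h at 35 °C. MIC is the lowest concentration with no visible growth versus control. Biological replicates.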

Lipid bilayer [5] = experiment: Induction of membrane damage in DOPE/DOPG large unilamellar vesicles assessed as calcein leakage at compound to lipid ratio of 1:16 after 1 hr by fluorescence assay relative to control; method in brief: as §1
Staphylococcus aureus [6] = experiment: Antibacterial activity against Staphylococcus aureus DM 4001R after 24 hrs by two fold dilution assay; format: functional; method in brief: as §2
Staphylococcus aureus [7] = experiment: Disruption of cytoplasmic membrane in Staphylococcus aureus isolate DM4001R at 2 times MIC after 3000 secs by SYTOX green dye based fluorescence assay; format: functional
Method in brief: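 Clinical S. aureus isolate DM4001R incubated with SYTOX Green plus compound; membrane permeabilization read as increased fluorescence intensity. Measurements replicated.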

Bacillus cereus = experiment: Antibacterial activity against Bacillus cereus ATCC 11778 after 24 hrs by two fold dilution assay; format: functional; conditions: ATCC 11778, 24 h
Method in brief: (§3)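 Broth macro-dilution per CLSI in cation-adjusted Mueller-Hinton broth; compounds dissolved in DMF, diluted in PBS to 1000 µg/mL stock, then serial 2-fold dilutions in CA-MHB in tubes. Inoculum from 18-20 h TSA colonies (direct colony suspension), adjusted to about 5× 10^5 CFU/mL. MIC read after 24 h at 35 °C as lowest concentration with no visible growth; biological replicates.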

Staphylococcus aureus [8] = experiment: Antibacterial activity against methicillin-resistant Staphylococcus aureus DM 9808R after 24 hrs by two fold dilution assay; format: functional; method in brief: as §2
Enterococcus faecium [9] = experiment: Antibacterial activity against vancomycin A-resistant Enterococcus faecium VRE 1006 after 24 hrs by two fold dilution assay; format: functional; conditions: VRE 1006, 24 h; method in brief: as §2
Enterococcus faecium [10] = experiment: Antibacterial activity against vancomycin A-resistant Enterococcus faecium VRE 1008 after 24 hrs by two fold dilution assay; format: functional; conditions: VRE 1008, 24 h; method in brief: as §2
Staphylococcus aureus [11] = experiment: Antibacterial activity against methicillin-resistant Staphylococcus aureus DB57964 after 24 hrs by two fold dilution assay; format: functional; conditions: DB57964, 24 h; method in brief: as §2
Staphylococcus aureus [12] = experiment: Antibacterial activity against methicillin-sensitive Staphylococcus aureus ATCC 29213 after 24 hrs by two fold dilution assay; format: functional; conditions: ATCC 29213, 24 h; method in brief: as §2
Staphylococcus aureus [13] = experiment: Antibacterial activity against methicillin-sensitive Staphylococcus aureus ATCC 29737 after 24 hrs by two fold dilution assay; format: functional; conditions: ATCC 29737, 24 h; method in brief: as §2
Enterococcus hirae = experiment: Antibacterial activity against Enterococcus hirae ATCC 9790 after 24 hrs by two fold dilution assay; format: functional; conditions: ATCC 9790, 24 h; method in brief: as §3
Enterococcus faecium [14] = experiment: Antibacterial activity against vancomycin A-resistant Enterococcus faecium VRE 1007 after 24 hrs by two fold dilution assay; format: functional; conditions: VRE 1007, 24 h; method in brief: as §2
Enterococcus faecalis = experiment: Antibacterial activity against Enterococcus faecalis ATCC 29212 after 24 hrs by two fold dilution assay; format: functional; conditions: ATCC 29212, 24 h; method in brief: as §3
Staphylococcus aureus [15] = experiment: Antibacterial activity against methicillin-sensitive Staphylococcus aureus DM4583R after 24 hrs by two fold dilution assay; format: functional; method in brief: as §2
Staphylococcus aureus [16] = experiment: Antibacterial activity against methicillin-sensitive Staphylococcus aureus DM4400R after 24 hrs by two fold dilution assay; format: functional; method in brief: as §2
Staphylococcus aureus [17] = experiment: Antibacterial activity against methicillin-resistant Staphylococcus aureus ATCC 43300 after 24 hrs by two fold dilution assay; format: functional; conditions: ATCC 43300, 24 h; method in brief: as §2
Staphylococcus aureus [18] = experiment: Antibacterial activity against methicillin-sensitive Staphylococcus aureus ATCC 6538 after 24 hrs by two fold dilution assay; format: functional; conditions: ATCC 6538, 24 h; method in brief: as §2
Staphylococcus aureus [19] = experiment: Antibacterial activity against methicillin-sensitive Staphylococcus aureus DM4299 after 24 hrs by two fold dilution assay; format: functional; conditions: DM4299, 24 h; method in brief: as §2
Staphylococcus aureus [20] = experiment: Antibacterial activity against methicillin-resistant Staphylococcus aureus DB6506 after 24 hrs by two fold dilution assay; format: functional; conditions: DB6506, 24 h; method in brief: as §2
Staphylococcus aureus [21] = experiment: Antibacterial activity against methicillin-resistant Staphylococcus aureus ATCC BAA-38 after 24 hrs by two fold dilution assay; format: functional; conditions: ATCC BAA-38, 24 h; method in brief: as §2
Staphylococcus aureus [22] = experiment: Antibacterial activity against methicillin-resistant Staphylococcus aureus DB68004 after 24 hrs by two fold dilution assay; format: functional; conditions: DB68004, 24 h; method in brief: as §2
Staphylococcus aureus [23] = experiment: Antibacterial activity against methicillin-resistant Staphylococcus aureus ATCC 700699 after 24 hrs by two fold dilution assay; format: functional; conditions: Mu50, 24 h; method in brief: as §2
Staphylococcus aureus [24] = experiment: Ratio of MIC for Staphylococcus aureus ATCC 29213 after and before 15 serial passages; format: functional
Staphylococcus aureus [25] = experiment: Antibacterial activity against Staphylococcus aureus ATCC 700699 infected in C57BL6 mouse cornea assessed as decrease in number of viable bacteria at 0.5% administered topically at 2 hrs interval for 4 times starting on day 1 post infection measured post last dose relative to control; format: functional, Mu50

Compound	MIC (Staphylococcus aureus [4]) [µg/mL]	MIC (Staphylococcus aureus [6]) [µg/mL]	MIC (Bacillus cereus) [µg/mL]	MIC (Staphylococcus aureus [8]) [µg/mL]	further results
C[C@H]1COc2c(N3CCN(C)CC3)c(F)cc3c(=O)c(C(=O)O)cn1c23.C[C@H]1COc2c(N3CCN(C)CC3)c(F)cc3c(=O)c(C(=O)O)cn1c23.O [LEVOFLOXACIN]	–	–	–	–	Activity (Staphylococcus aureus [1]): 99.2%
COC(=O)[C@H](CCCCN)NC(=O)COc1cc(OCC=C(C)C)cc2oc3cc(OCC=C(C)C)cc(OCC(=O)N[C@@H](CCCCN)C(=O)OC)c3c(=O)c12	6.25 (≈ 7.84 µM)	12.5 (≈ 15.7 µM)	6.25 (≈ 7.84 µM)	12.5 (≈ 15.7 µM)	Activity (Lipid bilayer [2]): < 20%; Activity (Staphylococcus aureus [3]): 106.7%; Activity (Lipid bilayer [5]): 48.2%; Activity (Staphylococcus aureus [7]): Active
CCN(CC)CCCNC(=O)COc1cc(OCC=C(C)C)cc2oc3cc(OCC=C(C)C)cc(OCC(=O)NCCCN(CC)CC)c3c(=O)c12	6.25 (≈ 8.48 µM)	6.25 (≈ 8.48 µM)	25 (≈ 33.9 µM)	12.5 (≈ 17 µM)	–
CN[C@H](CC(C)C)C(=O)N[C@H]1C(=O)N[C@@H](CC(N)=O)C(=O)N[C@H]2C(=O)N[C@H]3C(=O)N[C@H](C(=O)N[C@H](C(=O)O)c4cc(O)cc(O)c4-c4cc3ccc4O)[C@H](O)c3ccc(c(Cl)c3)Oc3cc2cc(c3O[C@@H]2O[C@H](CO)[C@@H](O)[C@H](O)[C@H]2O[C@H]2C[C@](C)(N)[C@H](O)[C@H](C)O2)Oc2ccc(cc2Cl)[C@H]1O [VANCOMYCIN]	1.56 (≈ 1.08 µM)	1.56 (≈ 1.08 µM)	1.56 (≈ 1.08 µM)	3.13 (≈ 2.16 µM)	MIC (Enterococcus faecium [9]): > 50 µg/mL; MIC (Enterococcus faecium [10]): > 50 µg/mL; MIC (Staphylococcus aureus [11]): 0.78 µg/mL (≈ 0.538 µM); MIC (Staphylococcus aureus [12]): 1.56 µg/mL (≈ 1.08 µM); MIC (Staphylococcus aureus [13]): 0.78 µg/mL (≈ 0.538 µM); MIC (Enterococcus hirae): 0.78 µg/mL (≈ 0.538 µM); MIC (Enterococcus faecium [14]): > 50 µg/mL; MIC (Enterococcus faecalis): 1.56 µg/mL (≈ 1.08 µM); MIC (Staphylococcus aureus [15]): 1.56 µg/mL (≈ 1.08 µM); MIC (Staphylococcus aureus [16]): 0.78 µg/mL (≈ 0.538 µM); MIC (Staphylococcus aureus [17]): 0.78 µg/mL (≈ 0.538 µM); MIC (Staphylococcus aureus [18]): 0.78 µg/mL (≈ 0.538 µM); MIC (Staphylococcus aureus [19]): 1.56 µg/mL (≈ 1.08 µM); MIC (Staphylococcus aureus [20]): 0.78 µg/mL (≈ 0.538 µM); MIC (Staphylococcus aureus [21]): 1.56 µg/mL (≈ 1.08 µM); MIC (Staphylococcus aureus [22]): 1.56 µg/mL (≈ 1.08 µM); MIC (Staphylococcus aureus [23]): 1.56 µg/mL (≈ 1.08 µM)
CCn1cc(C(=O)O)c(=O)c2cc(F)c(N3CCNCC3)cc21 [NORFLOXACIN]	–	–	–	–	Ratio (Staphylococcus aureus [24]): 128
CC(C)=CCOc1cc(OCC(=O)NCCCN(C)C)c2c(=O)c3c(OCC(=O)NCCCN(C)C)cc(OCC=C(C)C)cc3oc2c1	6.25 (≈ 9.18 µM)	6.25 (≈ 9.18 µM)	12.5 (≈ 18.4 µM)	12.5 (≈ 18.4 µM)	–
CC[C@H](C)[C@H](NC(=O)CN)C(=O)NCC(=O)N[C@@H](CCCCN)C(=O)N[C@@H](Cc1ccccc1)C(=O)N[C@@H](CC(C)C)C(=O)N[C@@H](CCCCN)C(=O)N[C@@H](CCCCN)C(=O)N[C@@H](C)C(=O)N[C@@H](CCCCN)C(=O)N[C@@H](CCCCN)C(=O)N[C@@H](Cc1ccccc1)C(=O)NCC(=O)N[C@@H](CCCCN)C(=O)N[C@@H](C)C(=O)N[C@@H](Cc1ccccc1)C(=O)N[C@H](C(=O)N[C@@H](CCCCN)C(=O)N[C@H](C(=O)N[C@@H](CC(C)C)C(=O)N[C@@H](CCCCN)C(=O)N[C@@H](CCCCN)C(=O)O)[C@@H](C)CC)C(C)C (H-GIGKFLKKAKKFGKAFVKILKK-OH)	12.5 (≈ 5.04 µM)	12.5 (≈ 5.04 µM)	12.5 (≈ 5.04 µM)	25 (≈ 10.1 µM)	Activity (Staphylococcus aureus [25]): 93.3%
COC(=O)[C@H](CCCNC(=N)N)NC(=O)[C@H](CCCNC(=N)N)NC(=O)COc1cc(OC/C=C(\C)CCC=C(C)C)cc2oc3cc(OC/C=C(\C)CCC=C(C)C)cc(OCC(=O)N[C@@H](CCCNC(=N)N)C(=O)N[C@@H](CCCNC(=N)N)C(=O)OC)c3c(=O)c12	25 (≈ 19.2 µM)	25 (≈ 19.2 µM)	25 (≈ 19.2 µM)	25 (≈ 19.2 µM)	–
